Source: ChEMBL document CHEMBL4425138, “Probing Lipophilic Adamantyl Group as the P1-Ligand for HIV-1 Protease Inhibitors: Design, Synthesis, Protein X-ray Structural Studies, and Biological Evaluation” (J Med Chem, 2016)

What was measured:
[1] = tested on: Human immunodeficiency virus 1; assay: Antiviral activity against multi-drug resistant HIV1C harboring protease L10I/I15V/K20R/L24I/M36I/M46L/I54V/I62V/L63P/K70Q/V82A/L89M mutant infected in human MT4 cells by p24 assay; format: functional, organism-based; conditions: Human immunodeficiency virus 1, C
Outline: (§1)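 MT-4 cells (1×10^4) infected with 50 TCID50 of virus and cultured across a range of compound concentrations. Virus was wild-type HIV-1 NL4-3 or a multidrug-resistant variant (HIV-1B, HIV-1C, or DRV-resistant P20). IC50 from p24 assay. Run in triplicate. Values are means (±1 SD) from two independent experiments.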

[2] = tested on: Human immunodeficiency virus 1; assay: Antiviral activity against multi-drug resistant HIV1B harboring protease L10I/L33I/M36I/M46I/F53L/K55R/I62V/L63P/A71V/G73S/V82A/L90M/I93L mutant infected in human MT4 cells by p24 assay; format: functional, organism-based; conditions: Human immunodeficiency virus 1, B; outline: as §1
[3] = tested on: Human immunodeficiency virus 1; assay: Antiviral activity against wild type HIV1 NL4-3 infected in human MT4 cells by p24 assay; format: functional, organism-based; conditions: Human immunodeficiency virus 1, NL4-3, MT4
Outline: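 MT-4 cells (1×10^4) infected with 50 TCID50 of virus and cultured across a range of compound concentrations. IC50 from p24 assay. Run in triplicate. Values are means (±1 SD) from two independent experiments.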

[4] = tested on: Human immunodeficiency virus 1; assay: Antiviral activity against darunavir resistant HIV1 harboring protease L10I/I15V/K20R/L24I/V32I/M36I/M46L/L63P/A71T/V82A/L89M mutant at 20 passages infected in human MT4 cells by p24 assay; format: functional, organism-based; conditions: Human immunodeficiency virus 1, MT4; outline: as §1
Protease = Protease (Human immunodeficiency virus 1, UniProt Q9YQ12); assay: Inhibition of HIV1 protease using Abz-NleF*-6 as substrate preincubated for 5 to 10 mins followed by substrate addition measured after 1 hr by fluorometric assay
Chain of Protease (Q9YQ12 whole entry): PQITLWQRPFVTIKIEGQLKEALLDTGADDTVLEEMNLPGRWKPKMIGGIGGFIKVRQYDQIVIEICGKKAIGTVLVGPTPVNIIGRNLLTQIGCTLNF

[5] = tested on: Human immunodeficiency virus; assay: Antiviral activity against HIV1 […] infected in human MT2 cells by MTT assay; format: functional, organism-based; conditions: Human immunodeficiency virus 1, MT2
Outline: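 MT-2 human T-lymphoid cells infected with 100 TCID50 of HIV-1 LAI and cultured with each inhibitor. IC50 read by MTT assay. Run in triplicate. Values are means (±1 SD) from two independent experiments.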

Row | SMILES | IC50 [1] [nM] | IC50 [2] [nM] | IC50 [3] [nM] | IC50 [4] [nM] | Ki (Protease) [nM] | IC50 [5] [nM]
1 | CC(C)CN(C[C@@H](O)[C@H](Cc1ccccc1)NC(=O)O[C@H]1CCOC1)S(=O)(=O)c1ccc(N)cc1 | 430 | 860 | 17 | > 1000 |  | 
2 | CC(C)CN(C[C@@H](O)[C@H](Cc1ccccc1)NC(=O)O[C@H]1CO[C@H]2OCC[C@H]21)S(=O)(=O)c1ccc(N)cc1 | 30 | 43 |  | 87 |  | 
3 | COc1ccc(S(=O)(=O)N(C[C@@H](O)[C@H](CC23CC4CC(CC(C4)C2)C3)NC(=O)O[C@H]2CO[C@H]3OCC[C@H]32)c2ccccc2)cc1 |  |  |  |  | 1.1 | 
4 | COc1ccc(S(=O)(=O)N(CC(C)C)C[C@@H](O)[C@H](CC23CC4CC(CC(C4)C2)C3)NC(=O)O[C@H]2CO[C@H]3OCCC[C@H]32)cc1 |  |  |  |  | 1.9 | 460
5 | COc1ccc(S(=O)(=O)N(CC(C)C)C[C@@H](O)[C@H](CC23CC4CC(CC(C4)C2)C3)NC(=O)O[C@H]2CCOC2)cc1 | > 1000 | > 1000 | 460 | > 1000 | 0.54 | 39
6 | COc1ccc(S(=O)(=O)N(Cc2ccccc2)C[C@@H](O)[C@H](CC23CC4CC(CC(C4)C2)C3)NC(=O)O[C@H]2CO[C@H]3OCC[C@H]32)cc1 |  |  |  |  | 8.5 | 310
7 | CC(C)CN(C[C@@H](O)[C@H](CC12CC3CC(CC(C3)C1)C2)NC(=O)O[C@H]1CCOC1)S(=O)(=O)c1ccc(N)cc1 |  |  |  |  | 3.4 | 580
8 | COc1ccc(S(=O)(=O)N(CC(C)C)C[C@@H](O)[C@H](CC23CC4CC(CC(C4)C2)C3)NC(=O)O[C@H]2CO[C@H]3OCC[C@H]32)cc1 | 360 | > 1000 | 15 | > 1000 | 0.48 | 32
9 | COc1ccc(S(=O)(=O)N(CC(C)C)C[C@@H](O)[C@H](CC23CC4CC(CC(C4)C2)C3)NC(=O)O[C@@H]2CCOC2)cc1 |  |  |  |  | 2.8 | 
10 | COc1ccc(S(=O)(=O)N(CC(C)C)C[C@@H](O)[C@H](CC23CC4CC(CC(C4)C2)C3)NC(=O)O[C@@H]2CO[C@@H]3OCCC[C@@H]32)cc1 |  |  |  |  | 24 | > 1000
11 | CC(C)CN(C[C@@H](O)[C@H](CC12CC3CC(CC(C3)C1)C2)NC(=O)O[C@H]1CO[C@H]2OCC[C@H]21)S(=O)(=O)c1ccc(N)cc1 |  |  |  |  | 0.73 | 60
12 | COc1ccc(S(=O)(=O)N(CC(C)C)C[C@@H](O)[C@H](CC23CC4CC(CC(C4)C2)C3)NC(=O)O[C@@H]2CO[C@@H]3OCC[C@@H]32)cc1 |  |  |  |  | 1 | 
